NF-kB expr up: activators of NF-kB expression in neurons, primary screen, cell-based, HTS | human neuronal cells, NF-kB reporter expression; stronger effect = higher value | fold change at 12.5 µM | 190,000 compounds, 1.6% hits; in the data active = fold change above about 3.3
Wee1 degr inh: Wee1 degradation inhibitors, primary screen, cell-based, HeLa, Wee1K328M-luciferase, luminescence; Wee1-like protein kinase (Homo sapiens), P30291; HeLa Luc-Wee1K328M stability; 100% = proteasome inhibitor MG132 effect; reporter increase, % at 5 µM; 220,000 compounds, 1.2% hits;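 active = activation above the mean of all tested compounds plus 3 SD, set per screening run, cut at about 8.8% in these data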;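 note: cells exposed to compound for 20 h before luminescence read; 0% = DMSO alone and 100% = MG132 at 30 µM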
Target sequence (P30291 whole entry K328M): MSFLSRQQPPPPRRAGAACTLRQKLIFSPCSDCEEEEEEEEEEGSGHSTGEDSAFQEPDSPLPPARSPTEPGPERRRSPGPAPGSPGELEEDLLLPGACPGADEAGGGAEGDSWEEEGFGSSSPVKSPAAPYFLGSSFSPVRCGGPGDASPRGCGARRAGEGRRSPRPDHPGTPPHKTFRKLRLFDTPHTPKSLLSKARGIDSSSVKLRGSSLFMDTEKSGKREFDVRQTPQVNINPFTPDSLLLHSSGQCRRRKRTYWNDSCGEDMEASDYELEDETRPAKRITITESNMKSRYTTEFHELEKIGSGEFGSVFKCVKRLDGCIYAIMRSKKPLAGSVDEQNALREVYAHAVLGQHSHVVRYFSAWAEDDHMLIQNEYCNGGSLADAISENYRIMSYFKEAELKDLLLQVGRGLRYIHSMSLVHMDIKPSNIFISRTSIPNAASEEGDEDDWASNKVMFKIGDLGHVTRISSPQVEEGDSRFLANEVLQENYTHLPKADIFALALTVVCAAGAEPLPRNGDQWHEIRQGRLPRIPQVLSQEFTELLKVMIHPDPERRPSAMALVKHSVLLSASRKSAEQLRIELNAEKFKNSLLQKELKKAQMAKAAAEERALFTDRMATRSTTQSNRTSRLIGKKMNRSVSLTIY
APP 5'UTR act: activators of APP 5'UTR luciferase reporter, primary screen, SH-SY5Y cells; SH-SY5Y APP 5'UTR luciferase reporter, luminescence; zero percent = DMSO vehicle wells; activation, % at 2 µM; 190,000 compounds, 1% hits;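 active = activation above a set limit, based on mean plus 3 SD of controls, cut at about 140% in these data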
Mdm2 ligase inh: MDM2-luciferase reporter signal enhancers, primary screen, MDM2 E3 ligase inhibitor project, cell-based, luminescence, 1536-well; E3 ubiquitin-protein ligase Mdm2 (Homo sapiens), Q00987; cell-based MDM2 ubiquitination luciferase reporter, 2 h; 0 = plate control, 100 = twice control, blank-subtracted; signal enhancement, % at 5 µM; 210,000 compounds, 0.11% hits; AID 1230, 2008;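 active = signal enhancement of 30% or more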;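 note: luminescence tracks abundance of the self-degrading MDM2-luciferase fusion protein; higher signal means inhibition of MDM2 E3 ligase activity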
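Material: Stable MDM2–luciferase fusion reporter cells | Amount: 2000 cells seeded into each well | Dosing: One concentration, 5 µM, with 0.2% DMSO | Incubation: 4 h cell settling then 2 h compound exposure, 37 °C | Measured by: Luciferase luminescence | Read-out basis: % enhancement relative to plate controls after blank subtraction | Benchmarks: Control and blank well means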
p97 ATPase inh: inhibitors of human p97 ATPase, primary screen, biochemical; AID 1481, 2009; recombinant p97 ATPase, Kinase-Glo ATP luminescence, 3 h; inhibition, % at 8 µM; Transitional endoplasmic reticulum ATPase (Homo sapiens), P55072; 220,000 compounds, 0.42% hits; in the data active = inhibition above about 15%;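 note: 0% = DMSO vehicle and 100% = wells lacking enzyme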
STAT1 activator: STAT1 signaling activators, primary screen, cell-based, HTS, luciferase reporter. NIH 3T3 STAT1-luciferase reporter, IFN-gamma, luminescence; 100% = IFN-gamma alone, no compound. activation (% of control), % at 5.5 µM. 200,000 compounds, 2.6% hits;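 active = activation above the screen-wide mean activation plus 3 SD, cut at about 130% in these data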;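 note: raw ratio to IFN-gamma control signal so 100% means no change and 0% no light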
* marks the source's active call; other numbers are inactive results; x = not tested or not shown. Only some compounds are listed: those with a hit (about 4.6% of all), similar ones and a draw of the others.

SMILES | NF-kB expr up | Wee1 degr inh | APP 5'UTR act | Mdm2 ligase inh | p97 ATPase inh | STAT1 activator
CC(=O)NC(=O)c1ccc(-c2ccc(Cl)cc2)o1 | 1.37 | 2.5 | 7.3 | x | -3.7 | 110.3
CN1CCN(S(=O)(=O)c2cccc(C(=O)Nc3nccs3)c2)CC1 | x | -0.7 | x | -7.5 | 4.8 | x
COc1cccc(-c2cn3nc(C)c(C)nc3n2)c1 | 2.68 | -1.3 | 141.4* | -33.6 | -8.6 | 127.2
Cc1nn(C)cc1C(C)NCc1c(C(=O)N2CCCCCCC2)nc2ccc(Cl)cn12 (stereo not drawn) | 0.84 | 1.9 | 0.6 | 6.1 | 1.9 | 107.2
Cc1ccc(C(=O)Oc2oc(-c3ccco3)nc2C=Nc2ccccc2)cc1 | 3.04 | -0.7 | 49.0 | 2.6 | -1.4 | 139.4*
CCOC(=O)c1sc(=NC(=O)CCSc2ccccc2)n(C)c1C | 0.99 | 1.6 | 28.8 | -17.2 | 4.5 | 136.1*
Cc1ccc(C(=O)/C=C/c2c[nH]c3ccccc23)cc1 | 3.47* | -1.8 | 62.5 | -10.7 | -4.7 | 118.4
COc1cc(/C=C/C(=O)O)cc(S(=O)(=O)Nc2ccccc2Oc2ccccc2)c1OC | x | -1.9 | x | x | 3.7 | x
O=C(O)[C@H](Cc1ccccc1)NC(=O)N1CCN(c2ccc(F)cc2)CC1 | x | 3.2 | x | -9.6 | 4.8 | x
Cc1[nH]nc(Nc2ccc(C(C)C)cc2)c1[N+](=O)[O-] | x | 4.3 | x | -7.3 | 3.2 | x
COc1ccc2nc(NC(=O)c3ccc4ncsc4c3)sc2c1 | 1.6 | 7.6 | 115.9 | -21.1 | -7.1 | 141.7*
Cc1ccccc1NC(=O)N1c2ccccc2CC1C (stereo not drawn) | 1.45 | 2.5 | -5.4 | -8.6 | 8.0 | 113.1
COc1ccc(NC(=O)NCc2cccn2C)c(OC)c1 | 1.93 | -1.7 | x | -15.7 | -6.8 | 104.1
COc1ccccc1NC(=O)Nc1nn(C)c2cccc(OC)c12 | x | -1.7 | x | -2.9 | -0.7 | x
Cc1ccc(NC(=O)c2sc3nc(CCl)[nH]c(=O)c3c2C)c(C)c1 | 0.9 | 16.2* | 54.1 | -4.9 | 4.4 | 127.7
CCc1nnc2c3cnn(-c4ccccc4)c3ncn12 | 1.5 | -2.3 | -0.4 | -8.3 | -3.4 | 132.7*
CSc1nnc(-c2ccccc2)c(-c2ccccc2)n1 | x | 8.9* | x | -12.4 | -3.1 | x
C=CCNC(=O)CCc1nnc(C2(c3ccc(Cl)cc3)CCC2)o1 | 2.87 | -0.4 | 57.1 | -4.2 | 4.2 | 140.3*
CCN(CC)c1ccc(NC(=O)c2ccco2)cc1 | 5.25* | 3.7 | 163.8* | -47.9 | 1.7 | 127.4
O=C(Nc1cccc([N+](=O)[O-])c1)C(=O)N1CCCCC1 | 2.39 | 6.8 | 69.1 | -17.4 | -0.6 | 132.5*
Cc1cccc(Cn2c(=O)n(Cc3ccco3)c(=O)c3ccccc32)c1 | 0.69 | 10.2* | 10.5 | -12.0 | -4.4 | 95.6
CCOC(=O)N1N=C(c2ccc(OC)cc2)CC1(O)C(F)(F)F (stereo not drawn) | 3.27 | -1.9 | 170.6* | -16.3 | -2.4 | 115.6
CCn1c(N2CCN(C(=S)Nc3ccc(OC)cc3)CC2)nc2ccccc21 | 0.89 | 7.1 | -6.7 | -3.8 | 2.5 | 94.3
COc1ccc(-c2cc(-c3cc(OC)ccc3O)[nH]n2)cc1 | 2.78 | 1.8 | 97.7 | -15.4 | 0.9 | 113.9
CC(C)c1ccc2oc(-c3cc(N)ccc3O)nc2c1 | 2.36 | -0.5 | 157.9* | -36.0 | 0.3 | 116.0
SMILES | NF-kB expr up | Wee1 degr inh | APP 5'UTR act | Mdm2 ligase inh | p97 ATPase inh | STAT1 activator
Fc1ccc(Nc2nc(-c3cccnc3)cs2)cc1 | 3.62* | 4.0 | 106.1 | 2.0 | -6.1 | 136.3*
Cc1nn(-c2ccccc2)c2c1C(c1ccc([N+](=O)[O-])cc1)C(C#N)=C(N)O2 (stereo not drawn) | x | -0.2 | x | -1.0 | 5.8 | x
CN(C)c1ccc(/C=N/NC(=O)c2ccccc2Cl)cc1 | 2.13 | 2.4 | -9.3 | 0.5 | -0.7 | 127.2
O=C(CSc1nc2[nH]ncc2c(=O)n1-c1ccccc1Cl)N1CCCC1 | 0.78 | 2.6 | 17.1 | -13.1 | -11.0 | 95.6
CCCCC(=O)Nc1ccc(NC(=S)NC(=O)CCCCl)cc1OC | 1.28 | -0.1 | 14.0 | -3.0 | -1.8 | 92.1
Cn1ccc(CC(=O)N2CCC(N3CCC(C(=O)N4CCCC4)CC3)CC2)c1 | x | -2.0 | x | -7.0 | 0.1 | x
CCCCN(CC(=O)Nc1c(C)cccc1CC)C(=O)SCC | 0.9 | 3.0 | -0.9 | -0.3 | -0.8 | 98.3
CC(C)c1ccc(NC(=O)c2cccc(Br)c2)cc1 | 1.08 | 5.0 | 129.7 | -14.1 | -5.8 | 140.3*
Cc1nc2ccc(NC(=O)c3ccco3)cc2s1 | 1.11 | -3.2 | 68.8 | -88.0 | -7.0 | 125.7
COc1ccc(C/C(C)=N/NC(=S)Nc2ccccc2F)cc1 | 0.72 | 2.2 | 175.5* | -7.5 | 1.6 | 126.2
CCn1c(C)nc2cc(C(=O)N/N=C/c3ccccc3)ccc21 | 3.04 | 5.6 | 55.5 | -10.6 | 3.0 | 144.8*
C/C(=N\NC(=O)c1ccccc1)c1ccccc1Br | 1.88 | 0.5 | 27.5 | -6.8 | -3.0 | 116.5
O=C(OCc1nc2ccccc2s1)c1ccccc1O | 2.23 | 0.8 | 26.1 | -13.6 | -2.2 | 113.6
O=C1CC(N2CCOCC2)=NN1c1ccc([N+](=O)[O-])cc1 | x | -2.0 | x | -6.3 | 8.3 | x
CCN(C(=O)CSc1nc2ccccc2c(=O)n1-c1cccc(C)c1)C1CCS(=O)(=O)C1 (stereo not drawn) | 1.16 | -2.7 | 5.6 | 62.6* | 0.1 | 100.8
C=C(C)CNC(=O)CCc1nnc(Cc2cccc(C(F)(F)F)c2)o1 | 2.67 | 3.8 | 57.1 | 8.6 | 5.2 | 140.2*
Cc1ccc(OCCN2CCN(C(=O)CCC(=O)Nc3nnc(CC(C)C)s3)CC2)cc1 | x | -0.4 | x | -69.8 | 0.0 | x
CC(=O)C1=C(C)OC(N)=C(C#N)C1c1ccco1 (stereo not drawn) | 1.08 | 0.1 | 5.8 | 0.1 | -1.7 | 90.5
Nc1nn(-c2cccc(F)n2)cc1-c1ccc(Cl)cc1 | 11.9* | 5.4 | 251.2* | -35.6 | -1.1 | 82.7
CCNC(=S)N/N=C(\C)c1ccc(N2CCOCC2)cc1 | 1.29 | 1.4 | -5.5 | -6.2 | -5.3 | 107.1
NC(=O)CNC(=O)c1ccc(Cl)cc1 | x | 9.1* | x | -8.6 | 7.3 | x
COCCCn1cnc2oc3nc4ccccc4nc3c2c1=O | 2.32 | 3.0 | 166.5* | -8.5 | 5.4 | 141.1*
COc1ccc(N=Nc2nc3ccc(Br)cc3n2C)cc1 | 2.68 | 9.9* | 37.7 | -32.9 | -10.2 | 122.1
COc1cc(-c2nc(-c3cccc(C)c3)no2)cc(OC)c1OC | 1.37 | 0.2 | 18.4 | 0.4 | -3.0 | 111.1

High-throughput results deposited in PubChem BioAssay by several laboratories.
